IC50, MIC and Activity data for 13 compounds are collected here from ChEMBL document CHEMBL1143955, “Synthesis and exploration of novel curcumin analogues as anti-malarial agents” (Bioorg Med Chem, 2008).

Values after ≈ are worked out from the molar mass of the structure shown. Active and inactive are the calls of the source. The calls are words filed in the database; no cut-off is given here.

A word on the IC50: it is the concentration that inhibits the measured activity by half. High values mean weaker potency, low ones greater potency. What is called MIC is the least concentration at which growth counts as inhibited. Low values mean inhibition by little substance, high ones a need for much substance.

Common to all, as to type: functional, organism-based
Assay [1] relates to Plasmodium falciparum. The experiment in a line: Antimalarial activity against chloroquine-sensitive Plasmodium falciparum FCK2. In outline:
(§1)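 Sorbitol-synchronised P. falciparum cultured in RPMI 1640 with 10% human serum, 0.225% sodium bicarbonate and 0.01 mg/mL gentamicin. Infected red cells (1–2% parasitemia, ring stage) were used at 2% hematocrit with varying inhibitor concentrations (final DMSO ≤0.05%; 0.05% DMSO as solvent control), starting at early trophozoite and dosing up to day 4. Parasitemia was read by Giemsa microscopy, and IC50 was fitted by non-linear regression of relative % parasitemia versus log concentration.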

For assay [2], the system named is Plasmodium falciparum. Description: Antimalarial activity against chloroquine-resistant Plasmodium falciparum MP14. The gist of the method: as §1
For assay [3], the system named is Plasmodium falciparum. The experiment in a line: Antimalarial activity against chloroquine-sensitive Plasmodium falciparum FCK2 in red blood cells as reduced parasitemia in [3H]hypoxanthine uptake. The conditions noted are these: in the assay text read “by microscopic examination” for “in [3H]hypoxanthine uptake”.
In assay [4] the test system is Plasmodium falciparum. Description: Antimalarial activity against chloroquine-resistant Plasmodium falciparum MP14 in red blood cells as reduced parasitemia in [3H]hypoxanthine uptake assay. In outline: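 Ring-stage synchronised parasites were used at 2–3% hematocrit and 1–2% initial parasitemia, in duplicate. Varying inhibitor concentrations (final DMSO ≤0.05%) were added in fresh medium every 24 h for 48 h. [3H]-hypoxanthine was then added for 36 h, and cells were harvested onto glass-fibre filters and read by scintillation counting. IC50 came from a non-linear regression fit of relative % parasitemia versus log concentration.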

As to `COc1cc(/C=C/c2cc(/C=C/c3ccc(O)c(OC)c3)n(-c3ccc(F)cc3)n2)ccc1O`, in the assay with Plasmodium falciparum [1], the concentration for half-maximal inhibition (IC50) worked out at 2.42 µM and the minimum inhibitory concentration (MIC) was 14.3 µM (≈ 6.56 µg/mL). In the assay with Plasmodium falciparum [2], this compound returned an IC50 of 2.1 µM and an MIC of 12.9 µM (≈ 5.91 µg/mL).
For `COc1ccc(/C=C/C(=O)CC(=O)/C=C/c2ccc(OC)c(OC)c2)cc1OC` [TETRAMETHOXYCURCUMIN] the same measures were 7.86 µM, 29.6 µM (≈ 11.7 µg/mL), 8.4 µM and 29.1 µM (≈ 11.5 µg/mL).
In the assay with Plasmodium falciparum [1], `COc1cc(/C=C/C(=O)C(=Cc2ccc(O)cc2)C(=O)/C=C/c2ccc(O)c(OC)c2)ccc1O` displayed an IC50 of 5.85 µM and an MIC of 23.7 µM (≈ 11.2 µg/mL). In addition, in the assay with Plasmodium falciparum [2], the concentration for half-maximal inhibition (IC50) came out at 5.36 µM and the minimum inhibitory concentration (MIC) was determined as 23.1 µM (≈ 10.9 µg/mL).
In the assay with Plasmodium falciparum [1], `COc1cc(/C=C/c2cc(/C=C/c3ccc(O)c(OC)c3)on2)ccc1O` registered a half-inhibitory concentration (IC50) of 8.44 µM and a minimal inhibitory concentration (MIC) of 27.3 µM (≈ 9.98 µg/mL). Besides, in the assay on Plasmodium falciparum [2], half-maximal inhibition (IC50) required 7.92 µM and the MIC amounted to 25.3 µM (≈ 9.24 µg/mL).
On the same counts, the results for `COc1cc(C=C(C(=O)/C=C/c2ccc(O)c(OC)c2)C(=O)/C=C/c2ccc(O)c(OC)c2)ccc1O` are 0.92 µM, 5.2 µM (≈ 2.61 µg/mL), 0.75 µM and 4.8 µM (≈ 2.41 µg/mL).
On the same counts, the results for `COc1cc(/C=C/C(=O)C(=Cc2ccccc2)C(=O)/C=C/c2ccc(O)c(OC)c2)ccc1O` are 3.89 µM, 16.5 µM (≈ 7.53 µg/mL), 4.12 µM and 17.2 µM (≈ 7.85 µg/mL).
As to `COc1cc(/C=C/c2cc(/C=C/c3ccc(O)c(OC)c3)[nH]n2)ccc1O` [CURCUMIN PYRAZOLE], the values for the half-maximal inhibitory concentration (IC50) in the assay with Plasmodium falciparum [1] and in the assay with Plasmodium falciparum [2] were 0.48 µM and 0.45 µM, respectively. For the same compound, the MIC turned out to be 3.9 µM (≈ 1.42 µg/mL) against Plasmodium falciparum [1] and 3.6 µM (≈ 1.31 µg/mL) in the assay on Plasmodium falciparum [2].
In the assay on Plasmodium falciparum [1], `COc1cc(/C=C/c2cc(/C=C/c3ccc(O)c(OC)c3)n(-c3ccccc3)n2)ccc1O` had an IC50 of 8.48 µM and an MIC of 22.4 µM (≈ 9.87 µg/mL). In the assay with Plasmodium falciparum [2], this compound yielded a half-maximal inhibitory concentration (IC50) of 9.1 µM and an MIC of 25 µM (≈ 11 µg/mL).
In the assay with Plasmodium falciparum [1], `COc1cc(/C=C/C(=O)CC(=O)/C=C/c2ccc(OC(C)=O)c(OC)c2)ccc1OC(C)=O` gave an IC50 of 2.34 µM and a minimum inhibitory concentration (MIC) of 14.9 µM (≈ 6.74 µg/mL). In the assay with Plasmodium falciparum [2], this compound came in with a concentration for half-maximal inhibition (IC50) of 2.51 µM and an MIC of 15.3 µM (≈ 6.92 µg/mL).
With `COc1cc(/C=C/c2cc(/C=C/c3ccc(O)c(OC)c3)n(-c3cccc([N+](=O)[O-])c3)n2)ccc1O`, the outcome with Plasmodium falciparum [3] and in the assay on Plasmodium falciparum [4] was Active. The IC50 turned out to be 0.87 µM in the assay on Plasmodium falciparum [1] and 0.89 µM in the assay with Plasmodium falciparum [2]. In addition, the MIC with Plasmodium falciparum [1] turned out to be 4.9 µM (≈ 2.38 µg/mL); in the assay on Plasmodium falciparum [2], 5.1 µM (≈ 2.48 µg/mL).
For the compound `COc1ccc(-n2nc(/C=C/c3ccc(O)c(OC)c3)cc2/C=C/c2ccc(O)c(OC)c2)cc1`, in the assay on Plasmodium falciparum [1], the half-inhibitory concentration (IC50) is 22.6 µM and the MIC turned out to be 35.8 µM (≈ 16.8 µg/mL). Moreover, in the assay on Plasmodium falciparum [2], the IC50 was 24.6 µM and it took 41.2 µM (≈ 19.4 µg/mL) to inhibit growth (MIC).
For the compound `COc1cc(/C=C/c2cc(/C=C/c3ccc(O)c(OC)c3)n(-c3ccc(Cl)cc3Cl)n2)ccc1O`, the half-inhibitory concentration (IC50) in the assay on Plasmodium falciparum [1] came to 4.65 µM; with Plasmodium falciparum [2] it was 4.8 µM. In addition, the MIC with Plasmodium falciparum [1] stood at 21.8 µM (≈ 11.1 µg/mL); against Plasmodium falciparum [2] it was 21.4 µM (≈ 10.9 µg/mL).
For the compound `COc1cc(/C=C/C(=O)CC(=O)/C=C/c2ccc(O)c(OC)c2)ccc1O` [CURCUMIN], the figures for the IC50 with Plasmodium falciparum [1] and in the assay with Plasmodium falciparum [2] were 3.25 µM and 4.21 µM, respectively. Further, the figures for the MIC in the assay on Plasmodium falciparum [1] and with Plasmodium falciparum [2] were 13.2 µM (≈ 4.86 µg/mL) and 14.4 µM (≈ 5.3 µg/mL), respectively.
